# Screens deposited in PubChem by Broad Institute.
# A selection: hits, their analogues and other compounds. The true share with any hit is near 3.4%.
# SIRT5 block: SIRT5 desuccinylase inhibitors, primary screen, biochemical, fluorescence imaging, single point, set 5; NAD-dependent protein deacylase sirtuin-5, mitochondrial (Homo sapiens), Q9NXA8; Purified SirT5, succinyl-peptide AMC, trypsin-coupled fluorescence; inhibition, % at 15 µM; actives 1.1% (n = 330,000); AID 652115, 2013; in the data active = inhibition above about 15%
# ERAP1 inh: human ERAP1 aminopeptidase inhibitors, primary screen, biochemical, single point, plate reader; Endoplasmic reticulum aminopeptidase 1 (Homo sapiens), Q9NZ08; recombinant ERAP1, Leu-AMC fluorescence, 60 min; inhibition, % at 10.7 µM; actives 0.15% (n = 340,000); AID 652197, 2013;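 active = mean replicate inhibition of at least 30%, or all replicates individually reaching that 30% level; inactive = mean below 30% and not every replicate reaching it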;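 note: 0% = neutral control wells and 100% = L-leucinethiol positive control wells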
# AF4-AF9 inh: inhibitors of AF4 peptide binding to AF9, primary screen, biochemical, AlphaScreen, biotin-AF4 peptide, FLAG-AF9, single point. Protein AF-9 (Homo sapiens), P42568. inhibition, % at 10 µM. actives 0.47% (n = 350,000);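 active = every replicate reaching a set inhibition limit, whatever the replicate mean, cut at about 25% in these data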;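 note: 0% = plate neutral control median and 100% = total signal loss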
# Target sequence (P42568 whole entry, looked up): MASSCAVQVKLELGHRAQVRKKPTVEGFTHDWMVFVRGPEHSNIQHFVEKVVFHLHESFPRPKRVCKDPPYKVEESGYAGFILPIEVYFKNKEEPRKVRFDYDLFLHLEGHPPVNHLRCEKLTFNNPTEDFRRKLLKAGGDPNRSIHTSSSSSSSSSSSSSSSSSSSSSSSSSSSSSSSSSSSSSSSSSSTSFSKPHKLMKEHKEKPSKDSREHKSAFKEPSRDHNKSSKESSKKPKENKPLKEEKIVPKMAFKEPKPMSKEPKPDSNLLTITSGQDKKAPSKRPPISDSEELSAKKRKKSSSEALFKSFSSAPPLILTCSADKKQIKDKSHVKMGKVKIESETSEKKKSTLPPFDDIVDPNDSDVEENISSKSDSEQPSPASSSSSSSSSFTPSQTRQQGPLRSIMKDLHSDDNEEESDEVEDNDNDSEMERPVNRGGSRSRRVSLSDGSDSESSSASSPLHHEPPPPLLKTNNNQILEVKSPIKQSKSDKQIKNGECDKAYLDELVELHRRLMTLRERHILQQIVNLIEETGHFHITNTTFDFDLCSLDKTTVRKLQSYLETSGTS
# E-sel inducer: E-selectin induction in HUVECs, primary screen, imaging, HUVEC, immunofluorescence imaging, single point; P16581; normalized: neutral wells 0, TNF-alpha wells 100; activation, % at 7.58 µM; actives 0.37% (n = 260,000);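 active = mean E-selectin-positive cell signal at least 10% of the positive control, reached in at least 60% of replicates, without over 20% cell loss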
#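 Read-out basis: % PE-positive cells; Test system: HUVEC primary endothelial cells; Technique: immunofluorescence imaging; Dosing: single-point compound dose.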
# Ecoli rRNA inh: reduced GFP signal of wild-type E. coli, primary screen, bacterial rRNA inhibitor project, GFP/RFP fluorescence, OD600, single point. E. coli WT GFP vs humanized-ribosome RFP mutants, 24 h; stronger effect = lower value; DMSO median 0, no signal -100. GFP signal change (wild-type ribosome), % (test concentration not listed). actives 1.6% (n = 350,000). AID 720706, 2013;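 active = significant combined selectivity score with lowered wild-type GFP, culture density cut under 30%, mutant RFP and density less affected; inactive = any of these conditions unmet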
# S100A4 inh HTS: inhibitors of S100A4-myosin IIA peptide binding, primary screen, biochemical, fluorescence polarization, TAMRA-MyoIIA peptide | inhibition, % at 10.7 µM | actives 0.14% (n = 360,000) | AID 652163, 2013;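 active = mean inhibition of at least 70% across replicates, with every replicate also reaching that level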
# Target sequence (P26447 whole entry, looked up): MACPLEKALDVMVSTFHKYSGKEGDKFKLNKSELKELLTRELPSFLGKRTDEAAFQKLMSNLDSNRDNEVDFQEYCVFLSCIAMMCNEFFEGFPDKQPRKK
#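 Test system – S100A4 monomer (human) · Compound – single-point compound testing · Schedule – 5 min incubation before reading · Probe or stimulus – TAMRA-labelled myosin IIA heavy-chain peptide probe, 5 nM · Benchmarks – neutral control DMSO, positive control TFP · Medium – Calcium-containing HEPES buffer, pH 7.2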
# The depositor's hits bear a star; . = no result shown.
SMILES,SIRT5 block,ERAP1 inh,AF4-AF9 inh,E-sel inducer,Ecoli rRNA inh,S100A4 inh HTS
Oc1cccc(C=Nc2cccc3ccccc23)c1O,-2.5,-3.0,1.4,1.7,-31.8*,-6.0
COc1ccc(C(=O)NCC(=O)N/N=C/c2ccco2)cc1OC,1.6,1.3,-3.5,.,4.6,-4.8
O=C(N[C@H]1C=C[C@@H](CC(=O)N2CCc3ccccc3C2)O[C@H]1CO)C1CC1,2.5,.,-1.8,-0.3,-1.2,25.5
O=c1[nH]c(/C=C/c2ccccc2Cl)c([N+](=O)[O-])c(=O)[nH]1,2.9,0.9,2.8,.,-24.5,-7.2
O=C(C1CCC1)N1CC[C@H]2[C@H](CO)Nc3ccc(C#Cc4cccc(F)c4)cc3[C@H]21,20.5*,1.4,2.7,-0.7,-8.0,-24.4
NC(=O)c1ccc(NC(=O)COC(=O)c2cc([N+](=O)[O-])ccc2N2CCOCC2)cc1,-0.3,4.5,2.2,.,1.7,-6.0
Cc1ccnc(Nc2nc(-c3ccc(O)c(O)c3)cs2)c1,2.7,-0.4,40.9*,0.0,-30.3,0.3
CN1C(C(=O)c2ccccc2)=C(N)c2ccccc2S1(=O)=O,7.0,0.6,0.6,-1.9,-22.6*,-4.2
CC(C)NC(=O)N(C)C[C@H]1Oc2ccc(NC(=O)C3CCCCC3)cc2C(=O)N([C@H](C)CO)C[C@H]1C,-2.0,0.3,-1.6,0.7,2.1,-30.1
O=[N+]([O-])c1cc([N+](=O)[O-])c(Oc2ccc(F)cc2)cc1NN1CCCCC1,-4.6,-3.4,1.5,0.0,0.2,3.3
COc1ccc(C(=O)NC(=S)NCc2ccccc2)cc1OC,-2.1,0.6,2.4,.,-9.5,-2.7
COc1ccc(S(=O)(=O)NCc2ccco2)c2ccccc12,-3.6,-0.5,-3.5,.,-26.0*,-2.6
CCOc1cc(/C=C2\C(=N)N3N=C(S(C)(=O)=O)SC3=NC2=O)ccc1OCCOc1cccc(OC)c1,17.0*,-2.1,9.4,-0.2,-4.7,-0.7
CCCNC(=O)N1C[C@@H](O)COC[C@@H]2O[C@H](CC(=O)N[C@H]3CCN(Cc4ccccc4)C3)CC[C@H]21,1.8,1.1,-7.7,0.0,0.2,-4.3
COCC(=O)N1CC[C@@H]2[C@H]1c1cc(C#Cc3ccc(OC)cc3)ccc1N[C@@H]2CO,4.5,0.8,-1.5,2.3,-6.5,-4.9
O=C(Oc1ccc(C(=S)N2CCOCC2)cc1)c1ccc([N+](=O)[O-])cc1[N+](=O)[O-],12.5,-2.0,-3.1,.,9.0,-0.5
Cc1nc2ccc(NC(=S)NC3CCCCC3)cc2nc1C,-0.6,-1.4,-0.4,1.1,-28.4*,5.2
C[C@@H]1CN([C@@H](C)CO)C(=O)c2cc(NC(=O)Nc3ccccc3)ccc2O[C@@H](C)CCCCO[C@@H]1CN(C)S(=O)(=O)c1ccc(F)cc1,.,.,.,0.0,-4.2,.
COCC(=O)N1CC2(CN(Cc3nccs3)C2)c2c(n(C)c3cc(OC)ccc23)[C@H]1CO,.,.,0.4,0.8,0.9,.
CN1C(C(=O)Nc2cccc(O)c2)=CC(c2cccs2)=NS1(=O)=O,8.5,0.8,26.8*,1.5,-10.8,-3.5
O=C(Cc1ccc([N+](=O)[O-])cc1)Nc1cccc(C(F)(F)F)c1,-2.5,0.5,1.4,.,-42.2,-16.7
Cc1ccc(NCC(=O)N2CCN(S(=O)(=O)c3ccccc3)CC2)cc1F,-2.3,-1.4,2.2,32.2*,2.2,0.1
Cn1cccc1-c1cc(C(=O)N/N=C/c2ccccc2Cl)[nH]n1,0.4,-1.8,11.9,.,-22.4*,-9.4
O=C(Nc1cccc(Cl)c1)N1C[C@@H]2[C@H](c3ccccc31)[C@@H](CO)N2C(=O)c1ccncc1,-2.6,-2.7,1.1,0.1,-50.7,-1.8
COC(=O)C[C@@H]1CC[C@@H]2[C@@H](COc3ccc(NC(=O)C4CC4)cc3C(=O)N2C)O1,-3.8,0.3,0.8,-0.1,1.4,-7.3
SMILES,SIRT5 block,ERAP1 inh,AF4-AF9 inh,E-sel inducer,Ecoli rRNA inh,S100A4 inh HTS
O=C(C1CCCCC1)N1CC2(C1)[C@H](c1ccccc1)[C@H](CO)N2CCC(F)(F)F,4.4,-5.0,-6.9,0.0,-6.5,24.2
COc1ccc2c3c(n(C)c2c1)[C@@H](CO)N(Cc1ccncc1)CC31CCN(C(=O)Nc2cccc(F)c2)CC1,1.5,6.1,1.9,-0.2,-2.5,-5.6
CCN(C(=O)CSc1nc2scc(-c3ccccc3)c2c(=O)n1N)C1CCS(=O)(=O)C1 (centres undefined),19.8*,-3.1,-7.5,-0.3,3.5,17.3
CC(C)NC(=O)N[C@@H]1CC[C@H](CCNC(=O)C2CC2)O[C@@H]1CO,10.5,0.4,-1.2,-0.2,1.6,1.2
Cc1noc(C)c1S(=O)(=O)N(C)C[C@@H]1Oc2ccc(NC(=O)C3CC3)cc2CC(=O)N([C@@H](C)CO)C[C@H]1C,5.9,2.8,-1.2,1.8,3.0,142.3*
COc1cccc(C(=O)NC2CCCN(C3Cc4ccccc4C3)C2)c1OC (centres undefined),-2.1,-4.4,26.1*,.,4.9,-1.4
O=C(N/N=C/c1ccccc1O)C(=O)N1CCCCCC1,-2.9,0.4,-0.4,.,-24.6*,0.2
CO[C@@H]1CN(C)C(=O)c2cc(NC(=O)C3CC3)ccc2OC[C@@H](C)N(Cc2cc(F)ccc2F)C[C@H]1C,.,-1.9,0.3,-0.4,2.4,24.1
CC1C=NC(S(=O)(=O)N2CC[C@H]3[C@@H](CO)N(C)c4ccc(-c5ccccc5F)cc4[C@H]32)=N1 (some centres undefined),-2.5,-1.6,7.1,0.5,-17.2,-19.5
CCOc1cc(/C=C2\SC(=Nc3ccccc3)N(c3ccccc3)C2=O)ccc1OCC(=O)O,5.8,8.9,6.5,-2.1,-30.5*,-18.0
CC1CCCCN1CCCNC(=O)Cn1c(=O)c2cccn2c2ccccc21 (centres undefined),21.5*,3.5,2.7,.,10.7,-3.9
C[C@@H]1CN([C@H](C)CO)C(=O)c2c(c3ccccc3n2C)-c2ccccc2CO[C@H]1CN(C)Cc1ccc2c(c1)OCO2,6.9,-0.1,7.6,4.7,-5.2,-8.3
CCN(CC)CCN(C(=O)c1ccc(C(=O)c2ccccc2)cc1)c1nc2c(OC)cccc2s1,-1.5,-1.4,26.6*,0.3,-34.5,5.3
CC1CCCN(C(=O)COC(=O)C2CCN(S(=O)(=O)c3c(Cl)cccc3Cl)CC2)C1 (centres undefined),18.2*,-0.1,-1.3,.,-15.9,5.2
N#C/C(=C/c1ccccc1[N+](=O)[O-])c1nnc2n1CCCCC2,-2.2,7.8,1.6,-0.2,-9.1,1.9
